Measured values reported in ChEMBL document CHEMBL4024771, “Optimization of Orally Bioavailable Enhancer of Zeste Homolog 2 (EZH2) Inhibitors Using Ligand and Property-Based Design Strategies: Identification of Development Candidate …” (J Med Chem, 2018).
Values after ≈ are worked out from the molar mass of the structure shown. Active and inactive are the calls of the source. No cut-off for these calls is given here.

Assays:
[1] = Clearance in rat hepatocytes assessed per million cells; format: ADME, cell-based, Hepatocyte; settings: read-out: CLH
Salmonella typhimurium = assay: Mutagenicity in Salmonella typhimurium by Ames assay; format: toxicity; settings: salmonella enterica subsp. enterica serovar typhimurium
[2] = Intrinsic clearance in human liver microsomes assessed per mg protein at 1 uM preincubated for 10 mins followed by NADPH addition measured after 45 mins by LC-MS/MS analysis; format: ADME, microsome; settings: liver microsomes, read-out: CLH
Outline: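 Test compound (1 μM) with pooled liver microsomes (0.8 mg/mL protein) in 100 mM potassium phosphate pH 7.4, 10 min preincubation, started with 2 mM NADPH, 45 min at 37 °C, in triplicate. Samples quenched with cold methanol containing buspirone internal standard, analysed by LC−MS/MS. CLint derived from t1/2 of parent loss (log-linear slope).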

Mus musculus [3] = assay: Time at which free plasma concentration stays below antiproliferative KARPAS422 cells IC90 level in mouse xenografted with human KARPAS422 cells at 100 mg/kg, po bid
[4] = Passive permeability in MDCK cells at 2 uM after 90 mins by LC-MS/MS analysis; format: ADME, cell-based, Canis lupus familiaris; settings: dog, MDCK; read-out: permeability
Outline: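 Low-efflux MDCK cells (MDCK-LE) on 96-well inserts, used on day 4. Monodirectional transport of 2 μM drug in transport buffer with 0.1% DMSO at 37 °C. Donor and receiver sampled at 0 and 90 min for LC−MS/MS. Donor pH 6.5 and 7.4, receiver pH 7.4.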

Mus musculus [5] = assay: Toxicity in mouse xenografted with human KARPAS422 cells harboring EZH2 Y641N mutant assessed as change in body weight at 100 to 300 mg/kg, po bid; format: organism-based; settings: in vivo
[6] = biological target: T1, Histone-lysine N-methyltransferase EZH2 (Homo sapiens, UniProt Q15910)
Target sequence in this assay (Q15910 whole entry, looked up): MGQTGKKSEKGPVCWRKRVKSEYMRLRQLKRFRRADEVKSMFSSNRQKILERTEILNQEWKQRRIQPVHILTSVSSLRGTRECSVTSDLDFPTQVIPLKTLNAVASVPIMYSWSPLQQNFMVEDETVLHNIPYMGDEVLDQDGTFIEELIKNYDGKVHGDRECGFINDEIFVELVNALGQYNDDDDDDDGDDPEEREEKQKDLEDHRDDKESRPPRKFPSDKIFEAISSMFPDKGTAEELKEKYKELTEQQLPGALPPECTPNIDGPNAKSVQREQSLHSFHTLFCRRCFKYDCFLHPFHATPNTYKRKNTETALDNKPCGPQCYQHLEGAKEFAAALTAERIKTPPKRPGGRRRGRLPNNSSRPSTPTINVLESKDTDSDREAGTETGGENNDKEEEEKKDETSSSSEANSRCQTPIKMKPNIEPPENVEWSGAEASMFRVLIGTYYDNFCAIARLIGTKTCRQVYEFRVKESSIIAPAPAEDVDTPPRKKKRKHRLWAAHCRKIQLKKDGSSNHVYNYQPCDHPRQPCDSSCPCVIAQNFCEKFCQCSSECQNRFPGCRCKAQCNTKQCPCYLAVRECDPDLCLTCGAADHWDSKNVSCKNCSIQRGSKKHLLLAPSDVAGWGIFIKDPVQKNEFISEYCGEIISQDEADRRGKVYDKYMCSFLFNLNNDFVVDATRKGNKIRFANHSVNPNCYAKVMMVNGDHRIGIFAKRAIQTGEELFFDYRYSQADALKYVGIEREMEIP

KARPAS-422 [7] = assay: Antiproliferative activity against human KARPAS422 cells after 72 hrs by resazurin assay; format: functional, cell-based; settings: Homo sapiens, KARPAS-422, 72 h
[8] = biological target: T1, Histone-lysine N-methyltransferase EZH2; assay: Binding affinity to EZH2 (unknown origin)
Target sequence in this assay (Q15910 whole entry): as the sequence (Q15910 whole entry, looked up) above

Mus musculus [9] = assay: Time at which free plasma concentration stays above antiproliferative KARPAS422 cells IC90 level in mouse xenografted with human KARPAS422 cells at 300 mg/kg, po bid
[10] = Lipophilicity, log D of the compound at pH 7.4; settings: buffer, pH 7.4, logD
Cytochrome P450 1A2 = biological target: T2, Cytochrome P450 1A2 (Homo sapiens, UniProt P05177); assay: Inhibition of CYP1A2 (unknown origin); format: ADME
T2 sequence (P05177 whole entry): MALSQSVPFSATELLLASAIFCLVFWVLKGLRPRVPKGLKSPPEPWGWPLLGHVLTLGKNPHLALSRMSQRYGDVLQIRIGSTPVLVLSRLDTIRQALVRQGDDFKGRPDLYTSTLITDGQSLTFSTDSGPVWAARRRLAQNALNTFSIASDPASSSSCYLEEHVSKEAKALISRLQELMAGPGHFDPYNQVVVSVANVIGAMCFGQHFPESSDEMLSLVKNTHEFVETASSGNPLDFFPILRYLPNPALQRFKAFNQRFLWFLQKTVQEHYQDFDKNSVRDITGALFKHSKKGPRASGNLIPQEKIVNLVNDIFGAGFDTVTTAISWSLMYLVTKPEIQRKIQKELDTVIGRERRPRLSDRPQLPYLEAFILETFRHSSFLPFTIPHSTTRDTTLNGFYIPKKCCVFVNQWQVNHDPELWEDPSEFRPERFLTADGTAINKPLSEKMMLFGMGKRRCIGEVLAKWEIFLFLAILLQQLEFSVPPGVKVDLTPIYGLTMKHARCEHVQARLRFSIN

[11] = Kinetic solubility of the compound; format: physicochemical; settings: read-out: Kinetic_solubility
Mus musculus [12] = assay: In vivo inhibition of EZH2 in mouse xenografted with human KARPAS422 cells harboring EZH2 Y641N mutant assessed as reduction in H3K27me3 level in tumor at 300 mg/kg, po bid measured 4 hrs post last dose on day 9 relative to control; format: functional; settings: KARPAS-422, po
Outline: (§1)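 Mice bearing Karpas-422 (EZH2 Y641N) xenografts were dosed with crystalline suspension orally twice daily (7 h/17 h) or subcutaneously once daily. Tumors were collected on day 9, 4 h after the last dose, for H3K27me3 quantification.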

Mus musculus [13] = assay: In vivo inhibition of EZH2 in mouse xenografted with human KARPAS422 cells harboring EZH2 Y641N mutant assessed as reduction in H3K27me3 level in tumor at 100 mg/kg, sc qd measured 4 hrs post last dose on day 9 relative to control; format: functional; settings: KARPAS-422, sc; outline: as §1
KARPAS-422 [14] = assay: Antitumor activity against human KARPAS422 cells harboring EZH2 Y641N mutant xenografted in mouse assessed as decrease in tumor regression at 100 mg/kg, sc qd measured 40 days post treatment termination on day 31; format: functional, organism-based
[15] = biological target: Voltage-gated inwardly rectifying potassium channel KCNH2 (Homo sapiens, UniProt Q12809); assay: Inhibition of human ERG
Cytochrome P450 2D6 = Cytochrome P450 2D6 (Homo sapiens, UniProt P10635); assay: Inhibition of CYP2D6 (unknown origin); format: ADME
Cytochrome P450 2C9 = Cytochrome P450 2C9 (Homo sapiens, UniProt P11712); assay: Inhibition of CYP2C9 (unknown origin); format: ADME
[16] = system: Histone-lysine N-methyltransferase EZH2 (Homo sapiens), Q15910 [Y641N]
KARPAS-422 [17] = assay: Antitumor activity against human KARPAS422 cells harboring EZH2 Y641N mutant xenografted in mouse assessed as decrease in tumor growth at 100 mg/kg, po bid; format: functional, organism-based
[18] = Thermodynamic solubility in water at 25 degC using crystalline form; format: physicochemical; settings: read-out: Therm_solubility

Sequence of Histone-lysine N-methyltransferase EZH2 (Homo sapiens), Q15910 [Y641N] (Q15910 whole entry Y641N): as the sequence (Q15910 whole entry, looked up) above, with Y641N counted along it
Sequence of Cytochrome P450 2C9 (P11712 whole entry): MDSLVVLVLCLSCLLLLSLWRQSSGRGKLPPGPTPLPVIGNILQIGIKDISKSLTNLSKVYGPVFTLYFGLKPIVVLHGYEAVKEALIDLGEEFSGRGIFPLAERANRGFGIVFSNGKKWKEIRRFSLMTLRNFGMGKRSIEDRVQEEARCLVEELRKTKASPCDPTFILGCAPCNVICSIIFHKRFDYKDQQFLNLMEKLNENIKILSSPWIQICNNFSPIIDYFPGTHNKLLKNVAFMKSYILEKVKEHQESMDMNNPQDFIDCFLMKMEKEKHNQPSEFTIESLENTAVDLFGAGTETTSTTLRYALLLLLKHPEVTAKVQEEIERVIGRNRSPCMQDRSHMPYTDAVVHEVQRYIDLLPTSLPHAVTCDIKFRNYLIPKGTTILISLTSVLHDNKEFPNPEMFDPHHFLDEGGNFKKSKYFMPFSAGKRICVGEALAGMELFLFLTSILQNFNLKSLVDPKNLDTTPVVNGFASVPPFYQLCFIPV
Sequence of Cytochrome P450 2D6 (P10635 whole entry): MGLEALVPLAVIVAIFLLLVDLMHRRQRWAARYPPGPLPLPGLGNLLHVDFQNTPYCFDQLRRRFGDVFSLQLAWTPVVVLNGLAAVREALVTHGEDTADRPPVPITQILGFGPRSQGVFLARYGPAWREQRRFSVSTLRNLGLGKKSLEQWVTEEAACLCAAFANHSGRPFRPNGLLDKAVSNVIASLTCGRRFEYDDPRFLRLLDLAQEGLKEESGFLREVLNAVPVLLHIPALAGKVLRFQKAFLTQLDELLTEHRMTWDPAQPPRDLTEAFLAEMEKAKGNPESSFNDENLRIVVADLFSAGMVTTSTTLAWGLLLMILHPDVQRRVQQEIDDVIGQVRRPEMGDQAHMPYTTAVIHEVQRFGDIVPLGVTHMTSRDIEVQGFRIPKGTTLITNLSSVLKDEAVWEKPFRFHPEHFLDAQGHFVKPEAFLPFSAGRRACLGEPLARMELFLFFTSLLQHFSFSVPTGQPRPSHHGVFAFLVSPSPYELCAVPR
Sequence of Voltage-gated inwardly rectifying potassium channel KCNH2 (Q12809 whole entry): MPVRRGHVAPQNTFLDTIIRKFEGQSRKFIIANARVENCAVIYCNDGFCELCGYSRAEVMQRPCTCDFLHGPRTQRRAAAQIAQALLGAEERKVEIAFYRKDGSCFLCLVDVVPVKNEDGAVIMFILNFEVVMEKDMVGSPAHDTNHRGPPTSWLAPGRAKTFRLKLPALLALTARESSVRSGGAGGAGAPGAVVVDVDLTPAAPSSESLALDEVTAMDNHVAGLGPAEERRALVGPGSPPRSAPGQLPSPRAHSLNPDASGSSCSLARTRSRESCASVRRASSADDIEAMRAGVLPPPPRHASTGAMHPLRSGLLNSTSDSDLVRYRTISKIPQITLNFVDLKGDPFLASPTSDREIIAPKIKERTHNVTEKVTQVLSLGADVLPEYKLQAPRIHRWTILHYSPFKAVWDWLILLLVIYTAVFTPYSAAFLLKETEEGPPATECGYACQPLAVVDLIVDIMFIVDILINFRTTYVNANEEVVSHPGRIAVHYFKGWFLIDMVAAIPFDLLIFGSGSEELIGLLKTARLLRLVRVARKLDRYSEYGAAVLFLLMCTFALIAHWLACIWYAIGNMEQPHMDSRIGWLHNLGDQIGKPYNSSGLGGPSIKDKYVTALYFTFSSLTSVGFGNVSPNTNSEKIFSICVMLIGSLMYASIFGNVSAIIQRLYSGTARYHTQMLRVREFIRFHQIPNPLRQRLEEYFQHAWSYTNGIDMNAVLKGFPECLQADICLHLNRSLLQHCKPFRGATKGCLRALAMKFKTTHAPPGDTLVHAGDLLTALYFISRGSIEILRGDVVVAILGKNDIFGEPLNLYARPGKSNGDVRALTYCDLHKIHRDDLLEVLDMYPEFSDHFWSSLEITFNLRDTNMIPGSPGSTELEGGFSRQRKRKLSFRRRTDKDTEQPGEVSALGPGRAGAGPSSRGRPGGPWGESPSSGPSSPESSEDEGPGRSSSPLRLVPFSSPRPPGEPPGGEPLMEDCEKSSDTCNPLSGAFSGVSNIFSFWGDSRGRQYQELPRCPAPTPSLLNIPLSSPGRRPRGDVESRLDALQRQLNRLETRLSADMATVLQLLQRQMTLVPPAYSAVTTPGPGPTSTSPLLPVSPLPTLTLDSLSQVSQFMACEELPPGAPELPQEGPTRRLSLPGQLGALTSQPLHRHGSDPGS

hepatocyte CLint [1]: 109 µL/min/1e6 cells
microsomal CLint at 1 µM [2]: 39 µL/min/mg
Papp at […], 2 µM [4]: 4.8 ×10⁻⁶ cm/s
T1/2 [6]: 22 h
IC50 (KARPAS-422 [7]): 6 nM
IC90 (KARPAS-422 [7]): 60 nM
Ki [8]: < 0.1 nM
logD [10]: 1.9
IC50 (Cytochrome P450 1A2): > 30000 nM
solubility kinetic [11]: 538 µM (≈ 251 µg/mL)
IC50 (Cytochrome P450 2D6): > 30000 nM
IC50 (Cytochrome P450 2C9): > 30000 nM
T1/2 [16]: 6 h
solubility thermodynamic [18]: 315 µg/mL (≈ 674 µM)
Compound: COc1cc(C)[nH]c(=O)c1CN1CCc2c(Cl)cc([C@H](OC)C3COC3)c(Cl)c2C1=O [MEVROMETOSTAT]
Activity (Salmonella typhimurium): Non-Toxic
Time (Mus musculus [3]): 7 to 24 h
Activity (Mus musculus [5]): Non-Toxic
Time (Mus musculus [9]): 24 h
inhibition in vivo at 300 mg/kg (Mus musculus [12]): 47.9%
inhibition in vivo at 100 mg/kg (Mus musculus [13]): 13.8%
Activity (KARPAS-422 [14]): Active
IC50 [15]: > 100000 nM
TGI (KARPAS-422 [17]): Active
